# Bioassay records (PubChem)
# HTR1E agonist = agonists of human 5-HT1E serotonin receptor | actives 0.69% (n = 65,000) | activation, % at 6 µM | P28566 | CHO 5-HT1E Ga15 NFAT-bla reporter, FRET; 0% DMSO wells, 100% control agonist wells;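 active means activation above a set limit, the screen-wide mean activation plus 3 SD, cut at about 8.5% in these data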;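 further: 100% = positive control agonist at 1 µM giving full maximal response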
# Target sequence (P28566 whole entry, looked up): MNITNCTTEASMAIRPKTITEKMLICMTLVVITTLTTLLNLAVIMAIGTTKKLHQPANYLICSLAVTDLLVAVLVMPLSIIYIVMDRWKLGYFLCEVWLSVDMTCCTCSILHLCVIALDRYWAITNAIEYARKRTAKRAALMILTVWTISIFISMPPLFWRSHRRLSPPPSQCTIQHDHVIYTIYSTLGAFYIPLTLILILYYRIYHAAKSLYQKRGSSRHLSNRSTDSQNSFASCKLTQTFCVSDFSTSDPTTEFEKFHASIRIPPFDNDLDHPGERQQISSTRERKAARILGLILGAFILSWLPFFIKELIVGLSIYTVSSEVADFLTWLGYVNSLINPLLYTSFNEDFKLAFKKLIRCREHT
# S1P3 ag = activates the human S1P3 receptor; Q99500; S1P3 NFAT-BLA reporter cells, agonism, FRET ratio; relative to 1 µM S1P, basal subtracted; activation, % at 4.5 µM; actives 0.1% (n = 60,000);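 active means activation above the screen-wide mean plus 3 SD, cut at about 4.5% in these data, passing the limit was not always enough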
#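 material = human S1P3 NFAT-BLA reporter CHO cells | schedule = 4 h compound at 37 °C, 2 h substrate at RT | measured by = fluorescent BLA substrate, ex 405 nm, em 460/535 nm ratio | controls = 1 µM S1P reference | replication = primary once, confirmation triplicate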
# 5HT1E antag = 5-HT1E (human) receptor antagonism; actives 0.99% (n = 65,000); inhibition, % at 6 µM; P28566; CHO 5-HT1E Ga15 NFAT-bla reporter, FRET, antagonist; AID 571;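 active means inhibition above a set limit, the mean inhibition across every tested compound plus 3 SD, cut at about 29% in these data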;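 further: signal is the 460 over 535 nm emission ratio of beta-lactamase substrate; 0% = agonist plus DMSO wells and 100% = wells without agonist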
# 5HT1a antag = 5-HT1a (human) receptor antagonism. P08908. CHO 5-HT1a Ga15 NFAT-bla reporter, antagonist mode. inhibition, % at 10 µM. actives 0.68% (n = 62,000);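 active means inhibition above the mean of all tested compounds plus 3 SD, cut at about 43% in these data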;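 further: receptor stimulated by 5-CT agonist at 100 nM near EC80; beta-lactamase reporter measured by ratiometric fluorescence of a cleavable substrate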
# 5HT1a ag = agonists of human 5-HT1a serotonin receptor; P08908; activation, % at 10 µM; CHO 5-HT1a Ga15 NFAT-bla reporter, FRET ratio; 0% basal, 100% maximal reference agonist; actives 0.56% (n = 65,000);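 active means activation above the screen-wide mean activation plus 3 SD, cut at about 19% in these data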;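 further: 0% = DMSO wells and 100% = 5-CT at EC100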
# S1P1 ag-PAM = agonists and agonism potentiators of human S1P1 receptor. S1P1 CRE-bla cells, forskolin, beta-lactamase FRET, potentiator mode; S1P1 agonist co-added at EC20, 2 nM; 100% = saturating reference agonist, 0% = basal. actives 0.57% (n = 56,000). P21453. activation, % at 9.5 µM;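 active means activation above a cutoff set at the mean activation of all tested compounds plus 3 SD, cut at about 54% in these data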;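 further: forskolin at 4 µM as EC80 and the EC20 agonist is SEW2871; 100% = SEW2871 at its EC100 plus forskolin at EC80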
# * marks the source's active call; other numbers are inactive results; nt = no result shown. Only some compounds are listed: those with a hit (about 3% of all), similar ones and a draw of the others.
SMILES,HTR1E agonist,S1P3 ag,5HT1E antag,5HT1a antag,5HT1a ag,S1P1 ag-PAM
COc1cc(C2C3=C(Nc4ncnn42)c2ccccc2CC3)cc(OC)c1OC (configuration not stated),0,-1,61*,14,-1,-40
N#CCCn1c2ccccc2c2nc3ccccc3nc21,0,0,38*,-9,2,-54
O=C(CCc1nc(-c2ccccc2)no1)NCC1CCCO1 (configuration not stated),0,-2,-1,7,-2,6
Cc1cc(C)n(Cc2ccc(C(=O)NCc3ccco3)o2)n1,1,nt,-7,8,-2,nt
Cc1ccc2c(c1)C1OCCC1C1N2C(=O)C2C(C(=O)O)C3C=CC21O3 (configuration not stated),0,-1,-1,6,21*,-5
CC(C)c1ccc2oc(-c3cc(N)ccc3O)nc2c1,2,-1,-2,28,-8,64*
CCC(C)(C)n1nnnc1C(c1ccc(O)c(OC)c1)N1CCN(c2nc3ccccc3s2)CC1 (configuration not stated),25*,-1,5,26,0,5
CSc1nc(C)cc(OCCNS(=O)(=O)c2cc(C)ccc2C)n1,-1,-2,4,nt,-5,6
CCCCN(CC)Cc1ccc(CNC(=O)Nc2ccc(OC)cc2OC)o1,52*,0,6,13,-2,2
CC1(C)Cc2c(C#N)c(NCCc3ccccc3)nc(-c3ccco3)c2CO1,9.1*,12,-53,nt,49*,-21
COc1ccccc1NC(=O)CSc1nnc(-c2ccncc2)n1CC1CCCO1 (configuration not stated),-1,0,-5,-15,37*,-3
O=C(Nc1nc(-c2ccccn2)cs1)c1ccc(Cl)s1,1,-2,44*,28,-2,50
O=C(c1ccccc1)N1CCN(c2ccc(NCc3ccc4c(c3)OCO4)cc2)CC1,0,0,15,6,-2,10
CC(=O)N1CCC(Nc2ccc(C)cc2)CC1,0,-1,-4,13,-2,-26
COC(=O)Cc1c[nH]c2ccc(OCC(O)CNC(C)C)cc12 (configuration not stated),-2,-1,4,0,-2,-9
O=C1CCC(C(=O)NC2(C(=O)NC3CCCCC3)CCCCC2)N1 (configuration not stated),1,nt,-2,-8,1,nt
COc1ccc(C2=Nn3c(nnc3-c3ccccc3)SC2)cc1OC,1,4,49*,nt,3,-53
Cc1cc(Nc2cccc(F)c2)nc(-c2ccccc2O)n1,0,1,31*,37,-2,3
COc1ccc(Cl)cc1NC(=O)CCN1CCN(c2ccccc2C)CC1,1,nt,-6,9,2,nt
CCN(CC)C(=O)C1CCN(S(=O)(=O)c2ccc3oc4ccccc4c3c2)CC1,1,-2,6,8,0,84*
Cc1nn(C)c(C)c1S(=O)(=O)N(CC(=O)Nc1ccc2c(c1)OCO2)c1ccc(C(C)C)cc1,0,0,0,0,1,-2
CN(CC(=O)NCc1cccs1)S(=O)(=O)c1cccc2nsnc12,0,-1,10,3,-3,9
CCCCn1c(NC(=O)c2ccc(F)cc2)c(C#N)c2nc3ccccc3nc21,9.1*,4.7*,-3,5,29*,-190
CCOc1ccc(N2C(=O)CC(N3CCN(C4CCc5ccccc5C4)CC3)C2=O)cc1 (configuration not stated),-1,-2,4,9,-3,-7
O=C(Cn1cccc1)NCc1cccs1,-1,0,0,6,-2,-13
SMILES,HTR1E agonist,S1P3 ag,5HT1E antag,5HT1a antag,5HT1a ag,S1P1 ag-PAM
CCOc1ccccc1NC(=O)Cn1nnc(C(=O)NCc2ccco2)c1N,-1,-1,73*,34,-2,6
O=c1c2ccc(-c3nnc4n3-c3ccccc3SC4)cc2nc2n1CCCCC2,0,-2,0,10,-1,3
c1cc(-c2nc3cc(Cc4ccc5oc(-c6ccncc6)nc5c4)ccc3o2)ccn1,18*,0,-2,1,-1,-26
Cc1cccn2c(=O)c3cc(C(=O)NC(C)c4ccccc4)c(=N)n(CCCn4ccnc4)c3nc12 (configuration not stated),5,4.7*,-21,-66,16,-497
CCOc1ccc(CCNS(=O)(=O)c2cnc[nH]2)cc1OCC,0,-1,31*,-1,1,-17
Cc1c(C(=O)OCc2ccccc2)[nH]c2c1C(=O)CC(c1ccco1)C2 (configuration not stated),-1,-1,84*,58*,1,-1
O=C(COC(=O)c1ccco1)Nc1cccc(Br)c1,0,nt,7,6,0,nt
O=C(O)C1C2C=CC(C2)C1C(=O)NCCc1cccc(Cl)c1 (configuration not stated),12*,0,8,0,8,nt
O=C(OC1CCOC1=O)c1cncc(Br)c1 (configuration not stated),43*,-1,1,-15,-3,3
Cc1sc(-n2c(C)cc(/C=N/n3cnnc3)c2C)c(C#N)c1C,0,-1,12,nt,-1,8
CCOC(=O)c1cnc(-n2nc(C)cc2C)nc1NCc1ccc2c(c1)OCO2,0,-1,8,43*,0,-26
Cc1cccc(-n2c(SCC(=O)Nc3nnc(C)s3)nnc2-c2ccoc2C)c1,1,-1,13,-1,-3,-43
CC(=O)C1=C(C)NC(SCC(=O)c2ccc(Cl)c(Cl)c2)=C(C#N)C1c1ccco1 (configuration not stated),-1,0,21,13,-2,25
Cc1ccc(C(CC(=O)N2CCOCC2)c2ccco2)cc1 (configuration not stated),0,-1,11,-2,0,5
Cc1cccc(-c2cc3nc4c(c(N5CCC6(CC5)OCCO6)n3n2)CCCC4)c1,0,0,15,8,-3,-11
C=CCNc1nc(-c2ccccc2)nc(-n2ccnc2)n1,2,-1,14,8,0,-18
CCn1nc(C(=O)OCc2c(C)noc2C)c2ccccc2c1=O,0,-1,29*,11,-1,-22
COc1ccc2c(-c3ccccc3)cc3nnnn3c2c1,0,0,30*,-3,-1,-39
CCCc1nc(SCC(=O)N2CCC(Cc3ccccc3)CC2)c2c(=O)n(C)c(=O)n(C)c2n1,1,0,1,3,2,21
CC1(C)Cc2cccc(OCC(O)CN3CCN(c4ccccn4)CC3)c2O1 (configuration not stated),0,0,-4,11,21*,15
O=c1n(CCCN2CCN(c3cccc(Cl)c3)CC2)nc2ccccn12,9.5*,-2,3,nt,5,14
